Test results published in publication PMC4532310 (Nature, 2015).
Entries after “also recorded” stand apart in the source; their conditions may differ. Bridges are numbered along the chain shown (N, C = ends). Where no end group is shown, it is not given here.

What was measured:
[1] = target: T1, ER (ERECTA) ectodomain, ERΔK-GFP (Arabidopsis thaliana, UniProt Q42371); assay: QCM direct binding, ERΔK-GFP-functionalized chip; details: frequency change, phosphate buffer, 4°C
T1 sequence (Q42371 25-580 limits assumed): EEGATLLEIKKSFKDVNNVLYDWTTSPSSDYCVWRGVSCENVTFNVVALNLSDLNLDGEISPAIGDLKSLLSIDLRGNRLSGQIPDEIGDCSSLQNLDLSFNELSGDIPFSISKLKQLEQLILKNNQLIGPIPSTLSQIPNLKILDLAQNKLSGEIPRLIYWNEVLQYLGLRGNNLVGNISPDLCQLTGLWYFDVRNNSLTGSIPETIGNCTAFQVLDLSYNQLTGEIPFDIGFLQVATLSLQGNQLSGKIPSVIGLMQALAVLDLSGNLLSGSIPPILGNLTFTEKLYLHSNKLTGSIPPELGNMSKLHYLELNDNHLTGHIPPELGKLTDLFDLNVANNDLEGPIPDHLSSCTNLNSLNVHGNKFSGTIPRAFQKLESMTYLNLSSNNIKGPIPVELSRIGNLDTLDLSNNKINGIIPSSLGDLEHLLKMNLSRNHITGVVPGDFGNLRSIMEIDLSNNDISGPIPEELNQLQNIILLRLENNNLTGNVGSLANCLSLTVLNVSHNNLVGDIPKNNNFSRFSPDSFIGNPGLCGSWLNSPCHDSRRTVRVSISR
Procedure, shortened: (§1)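 Purified GFP-fused receptors (ERΔK-GFP, TMM-GFP) or control GFP are obtained from N. benthamiana. They are immobilised on gold QCM chips via anti-GFP antibody. Solutions of HPLC-purified, bioassay-verified bioactive peptide are then introduced, and binding is recorded as frequency change. Each run yields 10-20 points (average, SD). Replicate runs: ER n=4 Stomagen, n=2 MEPF2; TMM n=2 Stomagen, n=3 MEPF2; GFP n=3 Stomagen, n=2 MEPF2.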

[2] = target: T2, TMM (TOO MANY MOUTHS), TMM-GFP (Arabidopsis thaliana, UniProt Q9SSD1); assay: QCM direct binding, TMM-GFP-functionalized chip; details: frequency change, phosphate buffer, 4°C
T2 sequence (Q9SSD1 24-496): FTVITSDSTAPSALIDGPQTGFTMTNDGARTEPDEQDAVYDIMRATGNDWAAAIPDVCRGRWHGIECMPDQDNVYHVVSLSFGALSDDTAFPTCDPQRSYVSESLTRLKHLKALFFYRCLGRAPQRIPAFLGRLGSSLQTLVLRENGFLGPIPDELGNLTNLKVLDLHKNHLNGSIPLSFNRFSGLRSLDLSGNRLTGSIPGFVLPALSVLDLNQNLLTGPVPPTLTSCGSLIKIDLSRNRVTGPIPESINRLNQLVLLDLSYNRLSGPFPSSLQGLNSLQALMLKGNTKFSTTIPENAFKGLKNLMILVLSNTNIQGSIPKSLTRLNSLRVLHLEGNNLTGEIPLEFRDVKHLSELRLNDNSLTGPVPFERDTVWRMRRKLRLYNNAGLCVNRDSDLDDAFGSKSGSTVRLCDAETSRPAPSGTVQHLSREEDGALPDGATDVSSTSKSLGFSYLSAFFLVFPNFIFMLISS
Procedure, shortened: as §1

GFP = assay: QCM direct binding, control GFP chip; details: frequency change, phosphate buffer, 4°C, Stomagen n=3, MEPF2 n=2
Procedure, shortened: as §1

ER ectodomain (ERΔK-GFP) = target: T3, ER ectodomain (ERΔK-GFP) (Arabidopsis thaliana, UniProt Q42371); assay: Ligand competition assay, Stomagen vs MEPF2-MYC-HIS for binding to ER
T3 sequence (Q42371 25-580 limits assumed): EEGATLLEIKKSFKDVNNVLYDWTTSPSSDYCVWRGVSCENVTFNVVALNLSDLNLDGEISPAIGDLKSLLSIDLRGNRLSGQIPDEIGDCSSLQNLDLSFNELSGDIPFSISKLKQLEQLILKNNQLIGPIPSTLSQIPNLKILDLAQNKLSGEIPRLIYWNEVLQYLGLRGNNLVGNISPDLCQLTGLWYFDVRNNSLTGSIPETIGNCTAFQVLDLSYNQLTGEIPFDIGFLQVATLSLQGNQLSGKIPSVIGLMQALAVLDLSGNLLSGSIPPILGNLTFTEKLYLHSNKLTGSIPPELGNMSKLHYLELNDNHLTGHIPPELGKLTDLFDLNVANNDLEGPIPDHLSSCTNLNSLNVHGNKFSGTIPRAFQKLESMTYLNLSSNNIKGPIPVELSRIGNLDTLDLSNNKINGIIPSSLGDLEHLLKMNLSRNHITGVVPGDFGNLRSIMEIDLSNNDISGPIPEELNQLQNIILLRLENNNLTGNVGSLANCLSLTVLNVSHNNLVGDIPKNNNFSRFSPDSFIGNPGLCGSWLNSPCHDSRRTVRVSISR
Procedure, shortened: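 ER ectodomain–GFP (ERΔK-GFP) is expressed in N. benthamiana, and microsomal fractions are prepared. Fractions are incubated with 1 μM bioactive MEPF2-MYC-HIS plus Stomagen at 0-23.4 μM, then ER is immunoprecipitated. The co-IP'd tagged MEPF2 is immunoblotted first, and the same blot is re-probed with anti-Stomagen antibody. Blots are quantified from four biological replicates (S.E.M.), and IC50 is derived from this immunoblot-based quantification.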

TMM = assay: Co-IP with TMM-GFP; assay type: binding, Arabidopsis; details: N. benthamiana microsomal fraction; 1 μM peptide; anti-GFP IP
[3] = test system: Arabidopsis wild-type seedlings, abaxial cotyledon epidermis; assay type: in vivo; details: independent batch of Stomagen used in Fig. 3c, five days, n=8 (Peak 1), n=6 (Peak 2)
MPK3 and MPK6 = assay: MAPK phosphorylation assay in Arabidopsis seedlings; assay type: in vivo; details: MEPF2 2.5 μM, Arabidopsis wild-type seedlings; anti-phosphoERK immunoblot
Procedure, shortened: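 Peptide (MEPF2) is applied to wild-type Arabidopsis seedlings and sampled over a time course. Heat-denatured peptide serves as a control. Extracts are immunoblotted with anti-phosphoERK antibody to detect phosphorylated MPK6 and MPK3, and Coomassie-stained total protein is shown. Four and two biological replicates are run for the two blot series.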

[4] = target: ER ectodomain fused to GFP (ERΔK-GFP) (Arabidopsis); assay: co-IP

| Molecule | binding to ERΔK-GFP (words) [1] | binding to TMM (words) [2] | binding to control GFP (GFP) | IC50 (ER ectodomain (ERΔK-GFP)) [nM] | replacement of MEPF2 for ER-binding (ER ectodomain (ERΔK-GFP); 1 μM bioactive MEPF2-MYC-HIS, increasing Stomagen 0-23.4 μM, IP and immunoblot) | association with TMM by Co-IP (TMM) | bioactivity, HPLC peaks of independent batch used for QCM [3] | binding to ERΔK-GFP (words) ([1]; listed as EPF2) | binding to TMM (words) ([2]; listed as EPF2) | time after which MPK3/MPK6 phosphorylation declined (MPK3 and MPK6) [h] | time to phosphorylation of MPK3 and MPK6 (MPK3 and MPK6) [min] | IC50 [4] [nM] |
| --- | --- | --- | --- | --- | --- | --- | --- | --- | --- | --- | --- | --- |
| IGSTAPTCTYNECRGCRYKCRAEQVPVEGNDPINSAYHYRCVCHR (disulfide 8-41, 13-20, 16-43) [Stomagen] | saturable binding to the ER ectodomain fused to GFP (ERΔK-GFP) with similar dissociation constants at a nanomolar range; also recorded: bind to ER and TMM with a similar affinity | bound to TMM with high affinity; also recorded: bind to ER and TMM with a similar affinity | No significant binding | 454 | replaced MEPF2 for ER-binding | associates with all ER-family RKs and TMM | bioactive | – | – | – | – | – |
| TGSSLPDCSYACGACSPCKRVMISFECSVAESCSVIYRCTCRGRYYHVPSRA (disulfide 8-39, 12-18, 15-41, 27-33) [MEPF2] | saturable binding to the ER ectodomain fused to GFP (ERΔK-GFP) with similar dissociation constants at a nanomolar range | bound to TMM with high affinity | No significant binding | – | – | – | – | bind to ER and TMM with a similar affinity | bind to ER and TMM with a similar affinity | 2 | 10 | – |
| IGSTAPTCTYNECRGCRYKCRAEQVPVEGNDPINSAYHYRCVCHR [Stomagen/EPF-LIKE9 peptide (bioactive Stomagen)] | – | – | – | – | – | – | – | – | – | – | – | 454 |
